{"source": "ChEMBL document CHEMBL1127304", "about": "“The discovery of novel, structurally diverse protein kinase C agonists through computer 3D-database pharmacophore search. Molecular modeling studies” (J Med Chem, 1994)", "data": [{"biological_target": "T1, Protein kinase C alpha type (Homo sapiens, UniProt P17252)", "test": "(§1) Binding affinity with protein kinase C (PK-C) alpha bound to labeled [20-3H]-PDBU at a conc of 30 ug/mL", "units": {"Ki": "µM"}, "values": [{"smiles": "O=C1c2ccccc2C(=O)c2c(Nc3ccc(S(=O)(=O)N(CCO)CCO)cc3)ccc(O)c21", "Ki": 7.8}, {"smiles": "O=C1c2ccccc2C(=O)c2c(Nc3cccc(S(=O)(=O)N(CCO)CCO)c3)ccc(O)c21", "Ki": 26.6}, {"smiles": "CC(=O)OC[C@@]1(C)C(OC(C)=O)CC[C@]2(C)[C@H](CC(OC(C)=O)C3=CCOC3=O)[C@](C)(CO)CC[C@H]21", "note": "(stereo partly specified)", "Ki": 37.7}, {"smiles": "O=C(OCC(O)C(OC(=O)c1ccccc1)C(CO)OC(=O)c1ccccc1)c1ccccc1", "note": "(stereo unspecified)", "Ki": 12.9}, {"smiles": "C[C@]12C/C(=C/N(CCO)CCO)C(=O)C[C@@H]1CC[C@@H]1[C@@H]2CC[C@]2(C)[C@@H](O)CC[C@@H]12", "Ki": 16.1}]}, {"biological_target": "T1, Protein kinase C alpha type", "test": "as §1", "summary_of_the_method": "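Competitive displacement of [20-³H]phorbol 12,13-dibutyrate bound to PK-C α, with each ligand at a single concentration of 30 μg/mL in media. The read-out is percent inhibition of bound [³H]PDBU.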", "units": {"inhibition": "%"}, "values": [{"smiles": "CC(=O)C(C(=O)CCSCCO)C(SCCO)c1ccc(Cl)c(Cl)c1", "note": "(stereo unspecified)", "inhibition": 30}, {"smiles": "COc1cccc2c1C(=O)c1c(O)c3c(c(O)c1C2=O)C[C@@](O)(/C(CO)=N/NC(=O)c1ccc(Cl)c(Cl)c1)C[C@@H]3OC1CC(N)C(O)C(C)O1", "note": "(stereo partly specified)", "inhibition": 30}, {"smiles": "CC(=O)O[C@@H]1CC2C(C)(C)C(=O)C=CC2(C)C2CCC3(C)C(=CCC3C(CO)CCC(O)C(=O)C(C)(C)O)C21", "note": "(stereo partly specified)", "inhibition": 27}, {"smiles": "O=C1c2c(NCCCNCCO)cccc2C(=O)c2c(NCCCNCCO)ccc(O)c21", "inhibition": 30}, {"smiles": "O=C1c2cccc(O)c2C(=O)c2c(OCCN(CCO)Cc3ccccc3)cccc21", "inhibition": 25}, {"smiles": "O=C1c2cccc(O)c2C(=O)c2c(OCCN(CCO)Cc3ccccc3)ccc(O)c21", "inhibition": 34}]}]}
